Assay results from ChEMBL document CHEMBL1240399.

Assays:
[1] = substrate: C[C@H]1[C@H](NC(=O)/C(=N\OC(C)(C)C(=O)O)c2csc(N)n2)C(=O)N1S(=O)(=O)O; assay: (§1) Activity of Pseudomonas aeruginosa GES-13 beta lactamase assessed as hydrolysis by spectrometry
Method in brief: (§2)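 GES-13 expressed in E. coli(pB-ges13), released by sonication in 20 mM Tris pH 8.0, purified by Q-Sepharose (0–1 M NaCl gradient) then S-Sepharose after dialysis against 20 mM MES pH 6.0 (eluted 400–500 mM NaCl); >95% pure by SDS-PAGE. Hydrolysis of penicillin G, nitrocefin, cephalothin, cefotaxime, ceftazidime, aztreonam and imipenem followed spectrophotometrically; kinetic parameters derived.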

[2] = substrate: CC(C)(O/N=C(\C(=O)N[C@@H]1C(=O)N2C(C(=O)[O-])=C(C[n+]3ccccc3)CS[C@H]12)c1csc(N)n1)C(=O)O; assay: as §1; method in brief: as §2
[3] = substrate: C[C@@H](O)[C@H]1C(=O)N2C(C(=O)O)=C(SCCNC=N)C[C@H]12; assay: as §1; method in brief: as §2
[4] = substrate: CO/N=C(\C(=O)N[C@@H]1C(=O)N2C(C(=O)O)=C(COC(C)=O)CS[C@H]12)c1csc(N)n1; assay: as §1; method in brief: as §2
[5] = substrate: O=C(Cc1cccs1)N[C@@H]1C(=O)N2C(C(=O)O)=C(/C=C/c3ccc([N+](=O)[O-])cc3[N+](=O)[O-])CS[C@H]12; assay: as §1; method in brief: as §2
[6] = substrate: CC1(C)S[C@@H]2[C@H](NC(=O)Cc3ccccc3)C(=O)N2[C@H]1C(=O)O; assay: as §1; method in brief: as §2
[7] = substrate: C[C@H]1[C@H](NC(=O)/C(=N\OC(C)(C)C(=O)O)c2csc(N)n2)C(=O)N1S(=O)(=O)O; assay: (§3) Ratio of Kcat/Km for Pseudomonas aeruginosa GES-13 beta lactamase assessed as hydrolysis by spectrometry; method in brief: as §2
[8] = substrate: CC(=O)OCC1=C(C(=O)O)N2C(=O)[C@@H](NC(=O)Cc3cccs3)[C@H]2SC1; assay: as §3; method in brief: as §2
[9] = substrate: CC(C)(O/N=C(\C(=O)N[C@@H]1C(=O)N2C(C(=O)[O-])=C(C[n+]3ccccc3)CS[C@H]12)c1csc(N)n1)C(=O)O; assay: as §3; method in brief: as §2
[10] = substrate: CO/N=C(\C(=O)N[C@@H]1C(=O)N2C(C(=O)O)=C(COC(C)=O)CS[C@H]12)c1csc(N)n1; assay: as §3; method in brief: as §2
[11] = substrate: O=C(Cc1cccs1)N[C@@H]1C(=O)N2C(C(=O)O)=C(/C=C/c3ccc([N+](=O)[O-])cc3[N+](=O)[O-])CS[C@H]12; assay: as §3; method in brief: as §2
[12] = substrate: CC1(C)S[C@@H]2[C@H](NC(=O)Cc3ccccc3)C(=O)N2[C@H]1C(=O)O; assay: as §3; method in brief: as §2

B1: Beta-lactamase GES-13 (Pseudomonas aeruginosa), D1MIX9 (protein)
chain: MRFIHALLLAGIAHSAYASEKLTFKTDLEKLEREKAAQIGVAIVDPQGEIVAGHRMAQRFAMCSTFKFPLAALVFERIDSGTERGDRKLSYGPDMIVKWSPATERFLASGHMTVLEAAQAAVQLSDNGATNLLLREIGGPAAMTQYFRKIGDSVSRLDRKEPEMNDNTPGDLRDTTTPIAMARTVAKVLYGGALTSTSTHTIERWLIGNQTGDATLRAGFPKDWVVGEKTGTCANGGRNDIGFFKAQERDYAVAVYTTAPKLSAVERDELVASVGQVITQLILSTDK
**Q.** Which Km [1] does the source give for B1 here?
**A.** Its Km is 405 µM.

**Q.** What about the kcat [1] of the same protein?
**A.** The kcat was 35.6 s⁻¹.

**Q.** What about the Km [2] of the same protein?
**A.** Its Km is 229 µM.

**Q.** What about the kcat [2] of the same protein?
**A.** Its kcat is 30.4 s⁻¹.

**Q.** What about the kcat [3] of the same protein?
**A.** The kcat was under 0.01 s⁻¹.

**Q.** And the Km [4]?
**A.** Its Km is 63 µM.

**Q.** What about the kcat [4] of the same protein?
**A.** Its kcat is 69 s⁻¹.

**Q.** What about the Km [5] of the same protein?
**A.** Its Km is 197 µM.

**Q.** What about the kcat [5] of the same protein?
**A.** Its kcat is 29.3 s⁻¹.

**Q.** What about the Km [6] of the same protein?
**A.** Its Km is 139 µM.

**Q.** And the kcat [6]?
**A.** The kcat was 13.5 s⁻¹.

**Q.** What about the kcat/Km [7] of the same protein?
**A.** Its kcat/Km is 90000 M⁻¹ s⁻¹.

**Q.** And the kcat/Km [8]?
**A.** Its kcat/Km is 100000 M⁻¹ s⁻¹.

**Q.** And the kcat/Km [9]?
**A.** The kcat/Km was 130000 M⁻¹ s⁻¹.

**Q.** What about the kcat/Km [10] of the same protein?
**A.** Its kcat/Km is 1.09e+06 M⁻¹ s⁻¹.

**Q.** What about the kcat/Km [11] of the same protein?
**A.** Its kcat/Km is 150000 M⁻¹ s⁻¹.

**Q.** What about the kcat/Km [12] of the same protein?
**A.** Its kcat/Km is 100000 M⁻¹ s⁻¹.
